Results on 27 compounds are retold here after ChEMBL document CHEMBL1142942, “Polybrominated diphenyl ethers from the Indonesian sponge Lamellodysidea herbacea” (J Nat Prod, 2007).

Structures are written as SMILES. Values after ≈ are worked out from the molar mass of the structure shown. Some results are limits rather than exact numbers.

A short description of test [1]: Cytotoxicity against rat NBT-T2 cells by MTT method. Format: cell-based. The essentials:
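Rat bladder epithelial NBT-T2 cells exposed to compound. Viability read by MTT, and IC50 values derived from it.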

Test [2] has as its system Bacillus subtilis. Nature of the test: Antibacterial activity against Bacillus subtilis at 1 ug/disk after 24 hrs by agar-plate diffusion assay. To be noted: read-out: IZ. Format: functional. The essentials: (§1)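 Paper disks loaded with compound (acetone solution), 0.1 to 10 µg/disk, placed on agar plates inoculated with B. subtilis. Incubated 37 °C for 24 h, then read for zones of inhibition. All materials sterilized at 121 °C for 20 min before and after testing.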

For test [3], the system named is Bacillus subtilis. Nature of the test: Antibacterial activity against Bacillus subtilis at 0.1ug/disk after 24 hrs by agar-plate diffusion assay. As to conditions: read-out: IZ. The format is functional. The essentials: as §1
In test [4] the test system is Bacillus subtilis. As to the kind of experiment: Antibacterial activity against Bacillus subtilis at 10 ug/disk after 24 hrs by agar-plate diffusion assay. The format is functional. As to conditions: read-out: IZ. The essentials: as §1
Test [5] has as its system Bacillus subtilis. As to the kind of experiment: Antibacterial activity against Bacillus subtilis at 5 ug/disk after 24 hrs by agar-plate diffusion assay. The format is functional. As to conditions: read-out: IZ. The essentials: as §1

As a reminder, the IC50 is the concentration that inhibits the measured activity by half. Higher therefore signals weaker potency. On to `Oc1c(Br)cc(Br)cc1Oc1c(Br)cc(Br)c(Br)c1O`, for which the IC50 in test [1] is > 15 µg/mL. The zone of inhibition at 1 µg/disc in test [2] is 7 mm. Further, the zone of inhibition at 0.1 µg/disc in test [3] is 0 mm. The zone of inhibition at 10 µg/disc in test [4] worked out at 10 mm. For the same compound, in test [5], the zone of inhibition at 5 µg/disc was found to be 8 mm.

Take `COc1c(Br)cc(Br)cc1Oc1c(Br)c(Br)c(Br)c(Br)c1OC`: the zone of inhibition at 1 µg/disc in test [2] amounted to 0 mm. In test [3], the zone of inhibition at 0.1 µg/disc stood at 0 mm. Further, the zone of inhibition at 10 µg/disc in test [4] worked out at 0 mm. The zone of inhibition at 5 µg/disc in test [5] was 0 mm.

On to `Oc1cc(Br)c(Br)c(Br)c1Oc1cc(Br)cc(Br)c1O`, for which, in test [1], the concentration for half-maximal inhibition (IC50) was > 15 µg/mL. Besides, the zone of inhibition at 1 µg/disc in test [2] came out at 10 mm. Moreover, the zone of inhibition at 0.1 µg/disc in test [3] came to 7 mm. For the same compound, the zone of inhibition at 10 µg/disc in test [4] amounted to 16 mm. Moreover, in test [5], the zone of inhibition at 5 µg/disc was 13 mm.

`Oc1c(Br)cc(Br)cc1Oc1c(O)c(Br)c(Br)c(Br)c1Br`: in test [1], the IC50 was > 15 µg/mL. In addition, in test [2], the zone of inhibition at 1 µg/disc amounted to 7 mm. Further, the zone of inhibition at 0.1 µg/disc in test [3] stood at 6 mm. The zone of inhibition at 10 µg/disc in test [4] was determined as 12 mm. For the same compound, the zone of inhibition at 5 µg/disc in test [5] is 12 mm.

For the compound `COc1cc(Br)c(Br)c(Br)c1Oc1cc(Br)cc(Br)c1OC`, in test [2], the zone of inhibition at 1 µg/disc came out at 0 mm. In test [3], the zone of inhibition at 0.1 µg/disc worked out at 0 mm. Also, in test [4], the zone of inhibition at 10 µg/disc worked out at 0 mm. For the same compound, in test [5], the zone of inhibition at 5 µg/disc came out at 0 mm.

As to `Oc1ccc(Br)cc1Oc1c(O)ccc(Br)c1Br`, in test [1], the half-inhibitory concentration (IC50) was > 15 µg/mL. The zone of inhibition at 1 µg/disc in test [2] was 13 mm. Besides, in test [3], the zone of inhibition at 0.1 µg/disc was 7 mm. For the same compound, in test [4], the zone of inhibition at 10 µg/disc turned out to be 18 mm. Further, in test [5], the zone of inhibition at 5 µg/disc was 16 mm.

In the case of `COc1c(Br)cc(Br)cc1Oc1c(Br)ccc(Br)c1OC`, the zone of inhibition at 1 µg/disc in test [2] came to 0 mm. Besides, the zone of inhibition at 0.1 µg/disc in test [3] was determined as 0 mm. Moreover, the zone of inhibition at 10 µg/disc in test [4] is 0 mm. The zone of inhibition at 5 µg/disc in test [5] is 0 mm.

Turning to `Oc1c(Br)cccc1Oc1cc(Br)c(Br)c(Br)c1O`, the IC50 in test [1] is > 15 µg/mL. Moreover, the zone of inhibition at 1 µg/disc in test [2] came to 0 mm. In addition, the zone of inhibition at 0.1 µg/disc in test [3] came out at 0 mm. In test [4], the zone of inhibition at 10 µg/disc was 13 mm. For the same compound, the zone of inhibition at 5 µg/disc in test [5] was 8 mm.

Consider `COc1c(Br)cc(Br)cc1Oc1c(Br)cc(Br)c(Br)c1O`, for which the zone of inhibition at 1 µg/disc in test [2] worked out at 11 mm. Besides, the zone of inhibition at 0.1 µg/disc in test [3] was determined as 6 mm. Besides, the zone of inhibition at 10 µg/disc in test [4] was found to be 14 mm. The zone of inhibition at 5 µg/disc in test [5] stood at 14 mm.

On to `Oc1cc(Br)cc(Br)c1Oc1cc(Br)cc(Br)c1O`, for which the IC50 in test [1] was > 15 µg/mL. In test [2], the zone of inhibition at 1 µg/disc was 0 mm. The zone of inhibition at 0.1 µg/disc in test [3] turned out to be 0 mm. Besides, in test [4], the zone of inhibition at 10 µg/disc was determined as 18 mm. In addition, in test [5], the zone of inhibition at 5 µg/disc is 16 mm.

`COc1c(Br)c(Br)c(Br)c(Br)c1Oc1cc(Br)cc(Br)c1O`: the zone of inhibition at 1 µg/disc in test [2] was found to be 0 mm. Also, the zone of inhibition at 0.1 µg/disc in test [3] stood at 0 mm. Also, the zone of inhibition at 10 µg/disc in test [4] was found to be 0 mm. Moreover, the zone of inhibition at 5 µg/disc in test [5] was found to be 0 mm.

Consider `Oc1ccc(Br)cc1Oc1cc(Br)cc(Br)c1O`, for which, in test [1], the IC50 is > 15 µg/mL. For the same compound, the zone of inhibition at 1 µg/disc in test [2] was found to be 6 mm. The zone of inhibition at 0.1 µg/disc in test [3] was found to be 6 mm. Moreover, the zone of inhibition at 10 µg/disc in test [4] worked out at 11 mm. For the same compound, in test [5], the zone of inhibition at 5 µg/disc worked out at 8 mm.

Turning to `Oc1ccc(Br)cc1Oc1c(O)c(Br)cc(Br)c1Br`, the IC50 in test [1] was > 15 µg/mL. Also, the zone of inhibition at 1 µg/disc in test [2] came to 8 mm. Moreover, the zone of inhibition at 0.1 µg/disc in test [3] was found to be 7 mm. The zone of inhibition at 10 µg/disc in test [4] was found to be 17 mm. In addition, in test [5], the zone of inhibition at 5 µg/disc is 16 mm.

`COc1cc(Br)c(Br)c(Br)c1Oc1cc(Br)cc(Br)c1O`: in test [2], the zone of inhibition at 1 µg/disc stood at 0 mm. In addition, the zone of inhibition at 0.1 µg/disc in test [3] worked out at 0 mm. In test [4], the zone of inhibition at 10 µg/disc worked out at 0 mm. The zone of inhibition at 5 µg/disc in test [5] was determined as 0 mm.

Consider `COc1c(Br)cc(Br)cc1Oc1ccc(Br)cc1Br`, for which the zone of inhibition at 1 µg/disc in test [2] came to 0 mm. The zone of inhibition at 0.1 µg/disc in test [3] stood at 0 mm. In addition, the zone of inhibition at 10 µg/disc in test [4] was determined as 0 mm. Besides, the zone of inhibition at 5 µg/disc in test [5] was 0 mm.

With `COc1ccc(Br)cc1Oc1c(OC)ccc(Br)c1Br`, the zone of inhibition at 1 µg/disc in test [2] is 0 mm. The zone of inhibition at 0.1 µg/disc in test [3] was found to be 0 mm. Moreover, the zone of inhibition at 10 µg/disc in test [4] was found to be 0 mm. In addition, the zone of inhibition at 5 µg/disc in test [5] turned out to be 0 mm.

Turning to `COc1c(Br)cc(Br)cc1Oc1c(O)cc(Br)c(Br)c1Br`, the IC50 in test [1] worked out at 2.8 µg/mL (≈ 4.58 µM). Further, the zone of inhibition at 1 µg/disc in test [2] is 9 mm. The zone of inhibition at 0.1 µg/disc in test [3] stood at 6 mm. In addition, in test [4], the zone of inhibition at 10 µg/disc turned out to be 10 mm. Moreover, the zone of inhibition at 5 µg/disc in test [5] turned out to be 10 mm.

`COc1c(Br)cc(Br)cc1Oc1c(Br)cc(Br)c(Br)c1OC`: in test [2], the zone of inhibition at 1 µg/disc is 0 mm. Also, the zone of inhibition at 0.1 µg/disc in test [3] was found to be 0 mm. Further, in test [4], the zone of inhibition at 10 µg/disc was 0 mm. In addition, the zone of inhibition at 5 µg/disc in test [5] was 0 mm.

On to `Oc1cc(Br)ccc1Oc1cc(Br)cc(Br)c1O`, for which the half-inhibitory concentration (IC50) in test [1] worked out at 8.5 µg/mL (≈ 19.4 µM). The zone of inhibition at 1 µg/disc in test [2] was 0 mm. In addition, in test [3], the zone of inhibition at 0.1 µg/disc was determined as 0 mm. Besides, the zone of inhibition at 10 µg/disc in test [4] was found to be 13 mm. Also, the zone of inhibition at 5 µg/disc in test [5] was 7 mm.

Consider `COc1cc(Br)cc(Br)c1Oc1cc(Br)cc(Br)c1OC`, for which the zone of inhibition at 1 µg/disc in test [2] turned out to be 0 mm. Besides, in test [3], the zone of inhibition at 0.1 µg/disc came to 0 mm. In addition, the zone of inhibition at 10 µg/disc in test [4] was 0 mm. Besides, the zone of inhibition at 5 µg/disc in test [5] worked out at 0 mm.

As to `COc1c(Br)cc(Br)c(Br)c1Oc1cc(Br)cc(Br)c1O`, the zone of inhibition at 1 µg/disc in test [2] was 7 mm. Besides, the zone of inhibition at 0.1 µg/disc in test [3] was found to be 6 mm. For the same compound, the zone of inhibition at 10 µg/disc in test [4] worked out at 13 mm. The zone of inhibition at 5 µg/disc in test [5] was 10 mm.

As to `Brc1cc(Br)c2c(c1)Oc1c(Br)c(Br)c(Br)c(Br)c1O2`, the concentration for half-maximal inhibition (IC50) in test [1] was > 15 µg/mL. Also, in test [2], the zone of inhibition at 1 µg/disc worked out at 12 mm. The zone of inhibition at 0.1 µg/disc in test [3] was determined as 7 mm. The zone of inhibition at 10 µg/disc in test [4] is 14 mm. In test [5], the zone of inhibition at 5 µg/disc was found to be 13 mm.

For the compound `Oc1c(Br)cc(Br)cc1Oc1c(Br)ccc(Br)c1O`, in test [1], the IC50 was > 15 µg/mL. For the same compound, in test [2], the zone of inhibition at 1 µg/disc is 13 mm. Also, the zone of inhibition at 0.1 µg/disc in test [3] was found to be 7 mm. Also, in test [4], the zone of inhibition at 10 µg/disc came out at 20 mm. Also, in test [5], the zone of inhibition at 5 µg/disc turned out to be 20 mm.

Turning to `COc1c(Br)c(Br)cc(Br)c1Oc1cc(Br)cc(Br)c1O`, the zone of inhibition at 1 µg/disc in test [2] was determined as 9 mm. The zone of inhibition at 0.1 µg/disc in test [3] was 6 mm. In addition, the zone of inhibition at 10 µg/disc in test [4] was 9 mm. Further, in test [5], the zone of inhibition at 5 µg/disc was found to be 9 mm.

With `Oc1ccccc1Oc1c(O)cc(Br)cc1Br`, the IC50 in test [1] is > 15 µg/mL. Besides, the zone of inhibition at 1 µg/disc in test [2] came to 8 mm. The zone of inhibition at 0.1 µg/disc in test [3] worked out at 6 mm. The zone of inhibition at 10 µg/disc in test [4] amounted to 14 mm. Further, in test [5], the zone of inhibition at 5 µg/disc came to 10 mm.

With `COc1c(Br)cc(Br)cc1Oc1c(O)c(Br)c(Br)c(Br)c1Br`, in test [1], the IC50 is > 15 µg/mL. The zone of inhibition at 1 µg/disc in test [2] came to 10 mm. Moreover, the zone of inhibition at 0.1 µg/disc in test [3] worked out at 0 mm. In test [4], the zone of inhibition at 10 µg/disc came to 13 mm. In addition, in test [5], the zone of inhibition at 5 µg/disc was 10 mm.

`COc1ccc(Br)cc1Oc1c(Br)c(Br)cc(Br)c1OC`: the zone of inhibition at 1 µg/disc in test [2] came to 0 mm. Also, the zone of inhibition at 0.1 µg/disc in test [3] was determined as 0 mm. In test [4], the zone of inhibition at 10 µg/disc came to 0 mm. Further, the zone of inhibition at 5 µg/disc in test [5] is 0 mm.
